Data on eight compounds can be found in ChEMBL document CHEMBL4665843, “Automated Design of Macrocycles for Therapeutic Applications: From Small Molecules to Peptides and Proteins” (J Med Chem, 2020).

For assay [1], the target named is Glucagon-like peptide 1 receptor (Homo sapiens, UniProt P43220). Kind of assay: Agonist activity at human GLP-1 receptor expressed in HEK293 cells assessed as induction of cAMP accumulation incubated for 30 mins by HTRF assay. The class given is functional, cell-based. In outline: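 HEK-293 cells stably expressing human receptor, grown in DMEM/10% FBS, frozen, thawed and washed in HBSS/20 mM HEPES/0.1% HSA; resuspended with 2 mM IBMX. 5000 cells/well incubated with peptide 30 min at room temperature; cAMP by HTRF kit, 1 h with reagents in lysis buffer, 665/620 nm fluorescence ratio.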

In a further assay the target is Glucagon receptor (Homo sapiens, UniProt P47871). Briefly: Agonist activity at human glucagon receptor expressed in HEK293 cells assessed as induction of cAMP accumulation incubated for 30 mins by HTRF assay. Type of assay: functional, cell-based. Background: Changes in cAMP serve as a functional read-out for many G protein-coupled receptors.

Residues, ends and D or L forms follow the SMILES beside them.

Chain of Glucagon receptor (P47871 whole entry): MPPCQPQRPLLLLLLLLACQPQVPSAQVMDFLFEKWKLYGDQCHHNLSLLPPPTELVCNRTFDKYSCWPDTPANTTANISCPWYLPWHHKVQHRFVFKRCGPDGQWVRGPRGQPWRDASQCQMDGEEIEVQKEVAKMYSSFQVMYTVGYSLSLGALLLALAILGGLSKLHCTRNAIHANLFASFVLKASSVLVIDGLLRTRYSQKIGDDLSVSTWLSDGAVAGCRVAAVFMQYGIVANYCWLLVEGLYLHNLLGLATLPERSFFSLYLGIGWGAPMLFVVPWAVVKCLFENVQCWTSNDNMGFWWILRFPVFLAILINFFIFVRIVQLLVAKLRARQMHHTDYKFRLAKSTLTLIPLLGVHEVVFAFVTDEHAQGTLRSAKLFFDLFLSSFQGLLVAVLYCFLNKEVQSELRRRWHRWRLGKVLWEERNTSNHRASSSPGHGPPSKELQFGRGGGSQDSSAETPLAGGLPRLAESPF
Chain of Glucagon-like peptide 1 receptor (P43220 whole entry): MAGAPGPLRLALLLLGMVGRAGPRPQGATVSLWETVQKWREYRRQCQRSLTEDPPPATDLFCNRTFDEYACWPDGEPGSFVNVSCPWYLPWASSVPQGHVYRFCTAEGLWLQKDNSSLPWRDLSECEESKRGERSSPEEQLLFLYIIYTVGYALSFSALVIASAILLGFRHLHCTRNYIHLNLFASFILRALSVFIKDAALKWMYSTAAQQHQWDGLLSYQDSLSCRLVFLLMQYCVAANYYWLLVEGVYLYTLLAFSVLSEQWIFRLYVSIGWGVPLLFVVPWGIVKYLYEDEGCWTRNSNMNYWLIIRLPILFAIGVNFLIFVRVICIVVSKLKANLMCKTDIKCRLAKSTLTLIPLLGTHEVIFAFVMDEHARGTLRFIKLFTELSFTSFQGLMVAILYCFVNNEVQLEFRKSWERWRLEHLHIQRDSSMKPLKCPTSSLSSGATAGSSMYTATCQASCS

By EC50 is commonly meant the concentration that produces a half-maximal response. With `CC[C@H](C)[C@H](NC(=O)[C@H](Cc1ccccc1)NC(=O)[C@H](CC(=O)O)NC(=O)[C@H](CCC(N)=O)NC(=O)[C@H](C)NC(=O)[C@H](CCCNC(=N)N)NC(=O)[C@H](CCCNC(=N)N)NC(=O)[C@H](CO)NC(=O)[C@H](CC(=O)O)NC(=O)[C@H](CCSC)NC(=O)[C@H](CCC(N)=O)NC(=O)[C@H](CCCCN)NC(=O)[C@H](CO)NC(=O)[C@H](CC(C)C)NC(=O)[C@H](CC(=O)O)NC(=O)[C@H](CO)NC(=O)[C@@H](NC(=O)[C@H](Cc1ccccc1)NC(=O)[C@@H](NC(=O)CNC(=O)[C@H](CCC(N)=O)NC(=O)[C@@H](CO)NC(=O)[C@@H](N)Cc1cnc[nH]1)[C@@H](C)O)[C@@H](C)O)C(=O)N[C@@H](CCC(=O)O)C(=O)N[C@@H](Cc1c[nH]c2ccccc12)C(=O)N[C@@H](CC(C)C)C(=O)N[C@@H](CCCCN)C(=O)N[C@@H](CC(N)=O)C(=O)NCC(=O)NCC(=O)N1CCC[C@H]1C(=O)N[C@@H](CO)C(=O)N[C@@H](CO)C(=O)NCC(=O)N[C@@H](C)C(=O)N1CCC[C@H]1C(=O)N1CCC[C@H]1C(=O)N1CCC[C@H]1C(=O)N[C@@H](CO)C(N)=O`, the EC50 turned out to be 0.0754 nM in assay [1] and 0.122 nM at Glucagon receptor. On to `CC[C@H](C)[C@H](NC(=O)[C@H](Cc1ccccc1)NC(=O)[C@H](CC(=O)O)NC(=O)[C@H](CCC(N)=O)NC(=O)[C@H](C)NC(=O)[C@H](CCCNC(=N)N)NC(=O)[C@H](CCCNC(=N)N)NC(=O)[C@H](CO)NC(=O)[C@H](CC(=O)O)NC(=O)[C@H](CCSC)NC(=O)[C@H](CCC(N)=O)NC(=O)[C@H](CCCCN)NC(=O)[C@H](CO)NC(=O)[C@H](CC(C)C)NC(=O)[C@H](CC(=O)O)NC(=O)[C@H](CO)NC(=O)[C@@H](NC(=O)[C@H](Cc1ccccc1)NC(=O)[C@@H](NC(=O)CNC(=O)[C@H](CCC(N)=O)NC(=O)[C@@H](CO)NC(=O)[C@@H](N)Cc1cnc[nH]1)[C@@H](C)O)[C@@H](C)O)C(=O)N[C@@H](CCC(=O)O)C(=O)N[C@@H](Cc1c[nH]c2ccccc12)C(=O)N[C@@H](CC(C)C)C(=O)N[C@@H](CCCCN)C(=O)N[C@H]1CCCCNC(=O)CC[C@@H](C(=O)NCC(=O)N[C@@H](C)C(=O)N2CCC[C@H]2C(=O)N2CCC[C@H]2C(=O)N2CCC[C@H]2C(=O)N[C@@H](CO)C(N)=O)NC(=O)[C@H](CO)NC(=O)[C@@H]2CCCN2C(=O)CNC(=O)CNC1=O`, for which the half-maximal effective concentration (EC50) in assay [1] is 0.00813 nM; on Glucagon receptor it was 0.0596 nM. The corresponding values for `CC[C@H](C)[C@H](NC(=O)[C@H](Cc1ccccc1)NC(=O)[C@H](CC(=O)O)NC(=O)[C@H](CCC(N)=O)NC(=O)[C@H](C)NC(=O)[C@]1(C)CCC/C=C\CCC[C@](C)(NC(=O)[C@H](CCC(N)=O)NC(=O)[C@H](CCCCN)NC(=O)[C@H](CO)NC(=O)[C@H](CC(C)C)NC(=O)[C@H](CC(=O)O)NC(=O)[C@H](CO)NC(=O)[C@@H](NC(=O)[C@H](Cc2ccccc2)NC(=O)[C@@H](NC(=O)CNC(=O)[C@H](CCC(N)=O)NC(=O)[C@@H](CO)NC(=O)[C@@H](N)Cc2cnc[nH]2)[C@@H](C)O)[C@@H](C)O)C(=O)N[C@@H](CC(=O)O)C(=O)N[C@@H](CO)C(=O)N[C@@H](CCCNC(=N)N)C(=O)N1)C(=O)N[C@@H](CCC(=O)O)C(=O)N[C@@H](Cc1c[nH]c2ccccc12)C(=O)N[C@@H](CC(C)C)C(=O)N[C@@H](CCCCN)C(=O)N[C@@H](CC(N)=O)C(=O)NCC(=O)NCC(=O)N1CCC[C@H]1C(=O)N[C@@H](CO)C(=O)N[C@@H](CO)C(=O)NCC(=O)N[C@@H](C)C(=O)N1CCC[C@H]1C(=O)N1CCC[C@H]1C(=O)N1CCC[C@H]1C(=O)N[C@@H](CO)C(N)=O` are 0.0012 nM and 8.43 nM. On to `CC[C@H](C)[C@H](NC(=O)[C@H](Cc1ccccc1)NC(=O)[C@H](CC(=O)O)NC(=O)[C@H](CCC(N)=O)NC(=O)[C@H](C)NC(=O)[C@]1(C)CCC/C=C/CCC[C@](C)(NC(=O)[C@H](CCC(N)=O)NC(=O)[C@H](CCCCN)NC(=O)[C@H](CO)NC(=O)[C@H](CC(C)C)NC(=O)[C@H](CC(=O)O)NC(=O)[C@H](CO)NC(=O)[C@@H](NC(=O)[C@H](Cc2ccccc2)NC(=O)[C@@H](NC(=O)CNC(=O)[C@H](CCC(N)=O)NC(=O)[C@H](CO)NC(=O)[C@@H](N)Cc2cnc[nH]2)[C@@H](C)O)[C@@H](C)O)C(=O)N[C@@H](CC(=O)O)C(=O)N[C@@H](CO)C(=O)N[C@@H](CCCNC(=N)N)C(=O)N1)C(=O)N[C@@H](CCC(=O)O)C(=O)N[C@@H](Cc1c[nH]c2ccccc12)C(=O)N[C@@H](CC(C)C)C(=O)N[C@@H](CCCCN)C(=O)N[C@@H](CC(N)=O)C(=O)NCC(=O)NCC(=O)N1CCC[C@H]1C(=O)N[C@@H](CO)C(=O)N[C@@H](CO)C(=O)NCC(=O)N[C@@H](C)C(=O)N1CCC[C@H]1C(=O)N1CCC[C@H]1C(=O)N1CCC[C@H]1C(=O)N[C@@H](CO)C(N)=O`, for which the results for the concentration for a half-maximal effect (EC50) (in assay [1]; at Glucagon receptor) were 0.0004 nM and 0.369 nM, respectively. The corresponding values for `CC[C@H](C)[C@H](NC(=O)[C@H](Cc1ccccc1)NC(=O)[C@H](CC(=O)O)NC(=O)[C@@H]1CCC(=O)NCCCC[C@H](NC(=O)[C@H](CC(=O)O)NC(=O)[C@H](CCSC)NC(=O)[C@H](CCC(N)=O)NC(=O)[C@H](CCCCN)NC(=O)[C@H](CO)NC(=O)[C@H](CC(C)C)NC(=O)[C@H](CC(=O)O)NC(=O)[C@H](CO)NC(=O)[C@@H](NC(=O)[C@H](Cc2ccccc2)NC(=O)[C@@H](NC(=O)CNC(=O)[C@H](CCC(N)=O)NC(=O)[C@@H](CO)NC(=O)[C@@H](N)Cc2cnc[nH]2)[C@@H](C)O)[C@@H](C)O)C(=O)N[C@@H](CCCNC(=N)N)C(=O)N[C@@H](CCCNC(=N)N)C(=O)N[C@@H](C)C(=O)N1)C(=O)N[C@@H](CCC(=O)O)C(=O)N[C@@H](Cc1c[nH]c2ccccc12)C(=O)N[C@@H](CC(C)C)C(=O)N[C@@H](CCCCN)C(=O)N[C@@H](CC(N)=O)C(=O)NCC(=O)NCC(=O)N1CCC[C@H]1C(=O)N[C@@H](CO)C(=O)N[C@@H](CO)C(=O)NCC(=O)N[C@@H](C)C(=O)N1CCC[C@H]1C(=O)N1CCC[C@H]1C(=O)N1CCC[C@H]1C(=O)N[C@@H](CO)C(N)=O` are 0.0064 nM and 0.0078 nM.

`CC[C@H](C)[C@@H]1NC(=O)[C@H](Cc2ccccc2)NC(=O)[C@@H](NC(=O)[C@H](CCC(N)=O)NC(=O)[C@H](C)NC(=O)[C@H](CCCNC(=N)N)NC(=O)[C@H](CCCNC(=N)N)NC(=O)[C@H](CO)NC(=O)[C@H](CC(=O)O)NC(=O)[C@H](CCSC)NC(=O)[C@H](CCC(N)=O)NC(=O)[C@H](CCCCN)NC(=O)[C@H](CO)NC(=O)[C@H](CC(C)C)NC(=O)[C@H](CC(=O)O)NC(=O)[C@H](CO)NC(=O)[C@@H](NC(=O)[C@H](Cc2ccccc2)NC(=O)[C@@H](NC(=O)CNC(=O)[C@H](CCC(N)=O)NC(=O)[C@H](CO)NC(=O)[C@@H](N)Cc2cnc[nH]2)[C@@H](C)O)[C@@H](C)O)CSCc2cc3cc(c2)CSC[C@@H](C(=O)N2CCC[C@H]2C(=O)N2CCC[C@H]2C(=O)N2CCC[C@H]2C(=O)N[C@@H](CO)C(N)=O)NC(=O)CNC(=O)[C@H](CO)NC(=O)[C@@H](CO)NC(=O)[C@@H]2CCCN2C(=O)CNC(=O)CNC(=O)[C@H](CSC3)NC(=O)[C@H](CCCCN)NC(=O)[C@H](CC(C)C)NC(=O)[C@H](Cc2c[nH]c3ccccc23)NC(=O)[C@H](CCC(=O)O)NC1=O`: the EC50 turned out to be 0.194 nM in assay [1] and 0.578 nM on Glucagon receptor. As for `CC[C@H](C)[C@H](NC(=O)[C@H](Cc1ccccc1)NC(=O)[C@H](CC(=O)O)NC(=O)[C@H](CCC(N)=O)NC(=O)[C@H](C)NC(=O)[C@H](CCCNC(=N)N)NC(=O)[C@H](CCCNC(=N)N)NC(=O)[C@H](CO)NC(=O)[C@H](CC(=O)O)NC(=O)[C@@H]1CCC(=O)NCCCC[C@H](NC(=O)[C@H](CC(=O)O)NC(=O)[C@H](CO)NC(=O)[C@@H](NC(=O)[C@H](Cc2ccccc2)NC(=O)[C@@H](NC(=O)CNC(=O)[C@H](CCC(N)=O)NC(=O)[C@H](CO)NC(=O)[C@@H](N)Cc2cnc[nH]2)[C@@H](C)O)[C@@H](C)O)C(=O)N[C@@H](CO)C(=O)N[C@@H](CCCCN)C(=O)N[C@@H](CCC(N)=O)C(=O)N1)C(=O)N[C@@H](CCC(=O)O)C(=O)N[C@@H](Cc1c[nH]c2ccccc12)C(=O)N[C@@H](CC(C)C)C(=O)N[C@@H](CCCCN)C(=O)N[C@@H](CC(N)=O)C(=O)NCC(=O)NCC(=O)N1CCC[C@H]1C(=O)N[C@@H](CO)C(=O)N[C@@H](CO)C(=O)NCC(=O)N[C@@H](C)C(=O)N1CCC[C@H]1C(=O)N1CCC[C@H]1C(=O)N1CCC[C@H]1C(=O)N[C@@H](CO)C(N)=O` (HELM PEPTIDE1{H.S.Q.G.T.F.T.S.D.K.S.K.Q.E.D.S.R.R.A.Q.D.F.I.E.W.L.K.N.G.G.P.S.S.G.A.P.P.P.S.[am]}$PEPTIDE1,PEPTIDE1,10:R3-14:R3$$$V2.0), the EC50 in assay [1] was 0.0475 nM.

For `CC[C@H](C)[C@@H]1NC(=O)[C@H](Cc2ccccc2)NC(=O)[C@@H](NC(=O)[C@H](CCC(N)=O)NC(=O)[C@H](C)NC(=O)[C@H](CCCNC(=N)N)NC(=O)[C@H](CCCNC(=N)N)NC(=O)[C@H](CO)NC(=O)[C@H](CC(=O)O)NC(=O)[C@H](CCSC)NC(=O)[C@H](CCC(N)=O)NC(=O)[C@H](CCCCN)NC(=O)[C@H](CO)NC(=O)[C@H](CC(C)C)NC(=O)[C@H](CC(=O)O)NC(=O)[C@H](CO)NC(=O)[C@@H](NC(=O)[C@H](Cc2ccccc2)NC(=O)[C@@H](NC(=O)CNC(=O)[C@H](CCC(N)=O)NC(=O)[C@H](CO)NC(=O)[C@@H](N)Cc2cnc[nH]2)[C@@H](C)O)[C@@H](C)O)CSCc2cccc(c2)CSC[C@@H](C(=O)N2CCC[C@H]2C(=O)N2CCC[C@H]2C(=O)N2CCC[C@H]2C(=O)N[C@@H](CO)C(N)=O)NC(=O)CNC(=O)[C@H](CO)NC(=O)[C@H](CO)NC(=O)[C@@H]2CCCN2C(=O)CNC(=O)CNC(=O)[C@H](CC(N)=O)NC(=O)[C@H](CCCCN)NC(=O)[C@H](CC(C)C)NC(=O)[C@H](Cc2c[nH]c3ccccc23)NC(=O)[C@H](CCC(=O)O)NC1=O` (HELM PEPTIDE1{H.S.Q.G.T.F.T.S.D.L.S.K.Q.M.D.S.R.R.A.Q.C.F.I.E.W.L.K.N.G.G.P.S.S.G.C.P.P.P.S.[am]}|CHEM1{[c1cc(C[*:1])cc(C[*:2])c1]}$PEPTIDE1,CHEM1,21:R3-1:R1|PEPTIDE1,CHEM1,35:R3-1:R2$$$V2.0), the 50% effective concentration (EC50) in assay [1] stood at 0.0249 nM.
